This excerpt belongs to a sample that is enriched for hits.
TLR4 MyD88 comp: TLR4-MyD88 interaction inhibition in cells; 200,000 compounds, 0.18% hits; HeLa CL3-4 TLR4/MyD88 BLA complementation, FRET ratio; O00206+Q99836; inhibition, % at 8.4 µM; in the data active = inhibition above about 25%;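 also: 0% = vehicle and 100% = reference inhibitor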
Target sequence (O00206 whole entry, looked up): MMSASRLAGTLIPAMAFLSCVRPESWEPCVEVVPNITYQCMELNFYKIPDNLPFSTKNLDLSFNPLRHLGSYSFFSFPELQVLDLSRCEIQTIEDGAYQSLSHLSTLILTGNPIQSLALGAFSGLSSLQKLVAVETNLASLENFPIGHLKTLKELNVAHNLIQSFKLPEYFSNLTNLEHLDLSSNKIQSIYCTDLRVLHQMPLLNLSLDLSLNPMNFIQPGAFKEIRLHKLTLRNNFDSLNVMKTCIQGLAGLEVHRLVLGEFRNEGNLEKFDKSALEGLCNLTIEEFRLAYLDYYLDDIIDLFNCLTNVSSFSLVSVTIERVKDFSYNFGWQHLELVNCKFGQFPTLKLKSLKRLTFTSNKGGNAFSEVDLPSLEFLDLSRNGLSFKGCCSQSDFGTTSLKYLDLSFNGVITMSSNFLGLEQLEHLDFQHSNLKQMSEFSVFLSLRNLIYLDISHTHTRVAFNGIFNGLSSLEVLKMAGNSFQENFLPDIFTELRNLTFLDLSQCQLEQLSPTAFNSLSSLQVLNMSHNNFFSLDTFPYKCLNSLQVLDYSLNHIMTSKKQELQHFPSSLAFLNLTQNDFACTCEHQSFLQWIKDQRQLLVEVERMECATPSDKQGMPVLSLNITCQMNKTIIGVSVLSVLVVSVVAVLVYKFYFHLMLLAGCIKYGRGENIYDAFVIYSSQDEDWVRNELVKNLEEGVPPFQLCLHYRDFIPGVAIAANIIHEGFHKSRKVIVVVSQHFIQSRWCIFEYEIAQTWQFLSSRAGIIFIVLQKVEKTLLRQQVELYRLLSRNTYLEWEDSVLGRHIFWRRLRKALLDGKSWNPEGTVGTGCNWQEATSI
Target sequence (Q99836 whole entry, looked up): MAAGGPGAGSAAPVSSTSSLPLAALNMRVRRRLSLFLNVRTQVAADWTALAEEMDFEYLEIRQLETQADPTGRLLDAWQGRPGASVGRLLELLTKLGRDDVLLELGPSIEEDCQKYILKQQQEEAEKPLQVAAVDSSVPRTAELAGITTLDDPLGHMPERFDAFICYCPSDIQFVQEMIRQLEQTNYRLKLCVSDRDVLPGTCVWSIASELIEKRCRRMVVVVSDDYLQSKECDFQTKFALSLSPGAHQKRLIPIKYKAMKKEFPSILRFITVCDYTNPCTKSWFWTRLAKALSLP
NOD2-RIPK2 inh: inhibitors of human NOD2-RIPK2 interaction | 360,000 compounds, 0.38% hits | CHO BLA complementation NOD2-RIPK2, CCF4 ratio | AID 624267 | inhibition, % at 4.98 µM; in the data active = inhibition above about 21%;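 also: 0% = vehicle only and 100% = reference blocker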
XBP1 UPR activ: adaptive UPR (XBP1) activation. CHO-XBP1 luciferase reporter, IRE1-XBP1 UPR activation, luminescence; percent of tunicamycin response, DMSO as zero. activation, % at 20 µM. 330,000 compounds, 0.33% hits;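 active = versus positive control, 20 µM dose yields 30% or more activation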;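 also: 100% = tunicamycin at 10 µg/mL and 0% = DMSO only wells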
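Assay system: CHO-XBP1 luciferase reporter cells; Schedule: 6 h treatment, 37 °C; Detection: glow luminescence from Steady-Glo reagent; Benchmarks: high control tunicamycin 10 µg/mL final, low control DMSO vehicle only.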
CHOP UPR activ: activators of apoptotic arm of unfolded protein response (CHOP) | activation, % at 10 µM | 330,000 compounds, 0.34% hits | CHO-CHOP luciferase reporter, UPR activation, luminescence; percent of tunicamycin response over DMSO baseline;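 active = at 10 µM dose, activation of 40% or more, normalized to positive control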;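 also: 100% = tunicamycin at 10 µg/mL and 0% = DMSO alone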
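assay system = CHO CHOP reporter cells | amount = 500 CHO-CHOP cells per well | buffer or medium = F12 with 10% FBS | incubation = 16-18 h cell attachment, then 6 h compound exposure, 37 °C | detection = luminescence read with Steady-Glo | read-out = percent activation relative to tunicamycin control | controls = tunicamycin high control, DMSO low control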
TLR9-MyD88 inh: inhibitors of human TLR9-MyD88 binding. CHO BLA complementation TLR9-MyD88, CCF4 FRET ratio. inhibition, % at 4.98 µM. 340,000 compounds, 0.21% hits. Q9NR96+Q99836;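 active = inhibition above the mean over all tested compounds plus 3 SD, cut at about 21% in these data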;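 also: 0% = DMSO only wells and 100% = clavulanate BLA inhibitor control wells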
CHOP inh: inhibitors of CHOP induction in ER stress response; CHO-K1 CHOP-promoter luciferase, tunicamycin-induced, 15-18 h; inhibition, % at 10 µM; 220,000 compounds, 3.8% hits; AID 2732;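 active = compounds that reduced the stress-induced luciferase reporter signal by more than about 70% of percent inhibition, limit read from the data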;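 also: 0% = tunicamycin plus vehicle and 100% = wells without tunicamycin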
* marks the source's active call; other numbers are inactive results.

What do the screens show for `O=C(Nn1nnnc1Nc1ccccc1)C12CC3CC(CC(C3)C1)C2`?
TLR4 MyD88 comp: -15.1; NOD2-RIPK2 inh: -7.3; XBP1 UPR activ: -7.7; CHOP UPR activ: -0.4; TLR9-MyD88 inh: -10.9; CHOP inh: 93.8*

How did COc1ccccc1-c1cc(C(F)(F)F)nc(S(=O)(=O)CCCC(=O)O)n1 do in these assays?
TLR4 MyD88 comp: -4.8; NOD2-RIPK2 inh: -1.9; XBP1 UPR activ: -3.7; CHOP UPR activ: -1.6; TLR9-MyD88 inh: -7.8; CHOP inh: -33.5

How did CC(=O)c1c(C)[nH]c(C(=O)OCC(=O)Nc2ccc(C)cc2[N+](=O)[O-])c1C do in these assays?
TLR4 MyD88 comp: 0.2; NOD2-RIPK2 inh: -2.7; XBP1 UPR activ: -3.6; CHOP UPR activ: 3.4; TLR9-MyD88 inh: -5.7; CHOP inh: 89.4*

Results for O=c1cc(-c2ccccc2)[nH]n2cnnc12 ?
NOD2-RIPK2 inh: -8.1; XBP1 UPR activ: -3.4; CHOP UPR activ: -2.1; TLR9-MyD88 inh: 5.0

How did COc1ccc(C(=O)/C=C/C(=O)N(CC(=O)NC2CCCCC2)Cc2ccccc2)c(O)c1 do in these assays?
TLR4 MyD88 comp: 18.9; NOD2-RIPK2 inh: 7.0; TLR9-MyD88 inh: -1.7; CHOP inh: 107.6*

What do the screens show for `Cc1cccc(Oc2cnn(C(C)(C)C)c(=O)c2Cl)c1`?
TLR4 MyD88 comp: 1.4; NOD2-RIPK2 inh: -4.7; XBP1 UPR activ: -2.6; CHOP UPR activ: 2.8; TLR9-MyD88 inh: -13.5; CHOP inh: 71.2*

Results for CCOC(=O)C1(CCc2ccccc2)CCN(C(=O)c2occc2C)CC1 ?
TLR4 MyD88 comp: -8.2; NOD2-RIPK2 inh: 3.6; XBP1 UPR activ: -1.0; CHOP UPR activ: -0.7; TLR9-MyD88 inh: -4.8; CHOP inh: -1.4

Results for Cc1cc(C)c2c(CC(=O)NC(C)C)coc2c1 ?
TLR4 MyD88 comp: 4.8; NOD2-RIPK2 inh: -5.8; XBP1 UPR activ: -0.3; CHOP UPR activ: 1.3; TLR9-MyD88 inh: 5.4; CHOP inh: 10.6

What do the screens show for `N#CCc1ccc(NS(=O)(=O)c2ccc(C3CCCCC3)cc2)cc1`?
TLR4 MyD88 comp: -3.5; NOD2-RIPK2 inh: 11.4; TLR9-MyD88 inh: -9.5; CHOP inh: 81.1*

Results for COc1cccc2c(Cl)c(CC=C(Cl)Cl)c(C)nc12 ?
TLR4 MyD88 comp: -4.0; NOD2-RIPK2 inh: 4.0; XBP1 UPR activ: 5.5; CHOP UPR activ: 3.0; TLR9-MyD88 inh: -3.0; CHOP inh: 87.0*

How did Cn1nc(-c2ccc(Cl)cc2)c2cc(C(=O)N3CCN(c4ccccn4)CC3)sc21 do in these assays?
TLR4 MyD88 comp: -3.6; NOD2-RIPK2 inh: 3.8; XBP1 UPR activ: 4.5; CHOP UPR activ: 3.7; TLR9-MyD88 inh: -8.5; CHOP inh: 89.9*

Results for COc1ccc(-c2oc3ccccc3c(=O)c2OC(C)=O)cc1 ?
TLR4 MyD88 comp: -11.5; NOD2-RIPK2 inh: 2.1; XBP1 UPR activ: 5.4; CHOP UPR activ: 3.3; TLR9-MyD88 inh: 3.4; CHOP inh: 26.4

Results for O=C(Nc1ccc2nn(-c3ccccc3)nc2c1)c1ccc2c(c1)OCCO2 ?
TLR4 MyD88 comp: 8.4; NOD2-RIPK2 inh: 1.1; XBP1 UPR activ: -2.1; CHOP UPR activ: 3.5; TLR9-MyD88 inh: 3.9; CHOP inh: 9.2

Results for OC(c1ccc(F)c(F)c1)c1nc(-c2cccc3cccnc23)cs1 (stereo not drawn) ?
NOD2-RIPK2 inh: -1.9

How did COc1ccc(-c2cc(C(F)(F)F)nc(S(=O)(=O)CCC(=O)N3CCOCC3)n2)cc1 do in these assays?
TLR4 MyD88 comp: 10.3; NOD2-RIPK2 inh: 5.5; XBP1 UPR activ: -2.2; CHOP UPR activ: 0.9; TLR9-MyD88 inh: -5.8; CHOP inh: -27.6

Results for O=C(Cc1csc(Nc2nc(=S)[nH]c3ccccc23)n1)NCc1ccccc1Cl ?
TLR4 MyD88 comp: -11.3; NOD2-RIPK2 inh: 0.4; XBP1 UPR activ: 15.4; CHOP UPR activ: -0.2; TLR9-MyD88 inh: -2.6; CHOP inh: -11.6

How did COc1ccccc1C(=O)Nc1ccc(N2CCN(C(C)=O)CC2)cc1 do in these assays?
TLR4 MyD88 comp: 1.5; NOD2-RIPK2 inh: -9.6; XBP1 UPR activ: 3.1; CHOP UPR activ: 1.0; TLR9-MyD88 inh: 0.8; CHOP inh: 77.3*

How did O=C(OCC(=O)N1CCCCCC1)c1ccc([N+](=O)[O-])cc1Cl do in these assays?
TLR4 MyD88 comp: -19.4; NOD2-RIPK2 inh: -0.8; XBP1 UPR activ: -6.3; CHOP UPR activ: 1.2; TLR9-MyD88 inh: -1.3; CHOP inh: 31.1

How did COc1ccc(NC(=O)NC2(C)CCS(=O)(=O)C2)cc1 (stereo not drawn) do in these assays?
NOD2-RIPK2 inh: -3.9; XBP1 UPR activ: -3.5; CHOP UPR activ: -0.3; TLR9-MyD88 inh: -0.9

Results for O=C1CC(O)(C(F)(F)F)Oc2c1ccc1ccccc21 (stereo not drawn) ?
TLR4 MyD88 comp: -8.3; NOD2-RIPK2 inh: -5.4; XBP1 UPR activ: 2.4; CHOP UPR activ: 0.2; TLR9-MyD88 inh: 7.5; CHOP inh: 89.4*

Results for CON/C=C(\C=Nc1ccccc1)c1ncc(C(F)(F)F)cc1Cl ?
TLR4 MyD88 comp: 2.3; NOD2-RIPK2 inh: -14.3; XBP1 UPR activ: -0.6; CHOP UPR activ: -2.2; TLR9-MyD88 inh: -5.2; CHOP inh: 89.4*

What do the screens show for `CCCc1nnc(NC(=O)CCN2C(=O)c3ccccc3C2=O)s1`?
TLR4 MyD88 comp: -0.9; NOD2-RIPK2 inh: -7.7; XBP1 UPR activ: -0.8; CHOP UPR activ: -2.0; TLR9-MyD88 inh: 2.1; CHOP inh: 27.0

What do the screens show for `O=C1Nc2ccccc2/C1=C\c1cccn1-c1ccc(OC(F)(F)F)cc1`?
TLR4 MyD88 comp: 10.4; NOD2-RIPK2 inh: -2.1; XBP1 UPR activ: -2.2; CHOP UPR activ: 0.4; TLR9-MyD88 inh: -10.7; CHOP inh: 93.5*

What do the screens show for `Cc1cccc(-c2noc(CSc3ccccc3)n2)c1`?
TLR4 MyD88 comp: -14.2; NOD2-RIPK2 inh: 2.7; XBP1 UPR activ: -0.4; CHOP UPR activ: 3.6; TLR9-MyD88 inh: 7.6; CHOP inh: 70.5*

What do the screens show for `Cc1cccc(N2CCN(C(c3cccs3)c3nnnn3C(C)(C)C)CC2)c1C` (stereo not drawn)?
TLR4 MyD88 comp: 4.0; NOD2-RIPK2 inh: -18.1; XBP1 UPR activ: 0.3; CHOP UPR activ: 10.3; TLR9-MyD88 inh: 7.4; CHOP inh: 77.4*

How did Cc1ccc(-c2cc(-c3ccc(C)cc3O)[nH]n2)cc1 do in these assays?
NOD2-RIPK2 inh: 16.1; XBP1 UPR activ: 2.1; CHOP UPR activ: 5.4; TLR9-MyD88 inh: -12.0

How did COc1ccc(Oc2nnc(-c3ccc(C)cc3)c3ccccc23)cc1 do in these assays?
TLR4 MyD88 comp: 1.5; NOD2-RIPK2 inh: -6.6; XBP1 UPR activ: -0.3; CHOP UPR activ: -0.1; TLR9-MyD88 inh: -2.4; CHOP inh: 83.3*

How did O=C(Nc1ccc(F)c(F)c1)c1cnc(-c2ccccc2)nc1-c1ccccc1 do in these assays?
TLR4 MyD88 comp: 5.8; NOD2-RIPK2 inh: -12.4; XBP1 UPR activ: 7.4; CHOP UPR activ: -0.2; TLR9-MyD88 inh: 15.8; CHOP inh: 93.6*

Screening results deposited in PubChem BioAssay by several laboratories.
